Assay results reported in the EternaBench riboswitch data.

System: MS2 coat protein
Test: apparent Kd, MS2 coat protein; higher = weaker binding; RNA-MaP array
In short: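 With or without input ligand, designed RNAs transcribed on an Illumina sequencing chip from sequenced DNA templates were incubated at room temperature with fluorescently labeled MS2 coat protein at 1.5 nM to 3 μM. The buffer was Tris-HCl pH 7.5 with KCl, MgCl2, BSA, DTT, tRNA and Tween20, and incubation ran 0.8–1.5 h at the lowest and 10–20 min at the highest concentrations. Apparent Kd is reported as the median of fits to binding curves from individual clusters. Designs measured on fewer than 10 clusters are not included.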

[1] = designed as: ON switch for flavin mononucleotide, no ligand
[2] = ligand present: flavin mononucleotide, designed as: ON switch for flavin mononucleotide
[3] = designed as: OFF switch for flavin mononucleotide, no ligand
[4] = ligand present: flavin mononucleotide, designed as: OFF switch for flavin mononucleotide
[5] = designed as: OFF switch for theophylline, no ligand
[6] = ligand present: theophylline, designed as: OFF switch for theophylline

Sequence | apparent Kd [3] [nM] | apparent Kd [4] [nM] | other results
AUAUCCUCAACAGGAUAUACACGUGACUAAAUGGUAGAAGGGUUAGCAGACGACAUGAGGAUCACCCAUGUUUAGGAUAAAGCG |  |  | apparent Kd [1]: 10.7 nM; apparent Kd [2]: 9.66 nM
CGCGGAACAUGAGGAUCACCCAUGUUAUGUAACAGCAAACUAAGAAGGCGUUAUAUAAGUAUGGACGAGGAUAUUAGCUUGAGU |  |  | apparent Kd [1]: 24.3 nM; apparent Kd [2]: 8.8 nM
CAAUGACCCAAGGAUAUCUGCAGACGCGAGCCCAGAGAAGGUGGGACAUGAGGAUCACCCAUGUUCUCGUGUGA | 37 | 73.1 | 
GCAACAUGUUCAGGAUAUACGCUACAAACUCGUGUAGAAGGGAAGGAUACAAUUACAUGAGGAUCACCCAUGUGUUAUCCGAUU |  |  | apparent Kd [1]: 23.7 nM; apparent Kd [2]: 20.8 nM
CUAAGAUAAGAAGGAUAUAAAACAUGAGGAUCACCCAUGUAAAAGUACAUCACACUACAAAUGGAUUAGAAGGUCUUAAUAACC | 10.2 | 8.47 | 
UCGUGCAGAUAGGAUAUAUAGUCACUGUCGUCUAUAGAAGGAUCUACAUGAGGAUCACCCAUGUAAUGUGAGUC | 132 | 30.6 | 
UAACUCAAGUAACAGGAUAUGAGUGCGGAUACAUGAGGAUCACCCAUGUUGACGAUAACCGGACAACAGAAGGGUACCUAACUUGG |  |  | apparent Kd [1]: 33.5 nM; apparent Kd [2]: 22.2 nM
CGUUAGCAGUAGAAGGUAGCCGGCAGGUCAGGGCGACCACAUGAGGAUCACCCAUGUCUAUGUUCUAAGGAUAUACUGACCCAA | 5.2 | 5.59 | 
GGAAGGACAGUUGAUACCAGUUUCAAAGGCGGUAAUCACUACAUGAGGAUCACCCAUGUCAACCCUUGGCAGCAAUAGACCGUGG |  |  | apparent Kd [5]: 18.8 nM; apparent Kd [6]: 24 nM
AGGAUCCAGGAGAAGGCAACUGUAGUUUGGCAUUGAGGAUAUCCAAAGACCCGCUAGAUAGGAGCACAUGAGGAUCACCCAUGU |  |  | apparent Kd [1]: 35.5 nM; apparent Kd [2]: 19.1 nM
CUCAGGCUGCGAGGAUAUCCGUCGAAUCAAACAGGAGAAGGCGCAUACAUGAGGAUCACCCAUGUGCUGACUUGUCCGUGAAUC | 5.46 | 6.37 | 
UUGUGUUCUUAGGAUAUACAACUUACCAUCAGAGUAGAAGGAAGGACAUGAGGAUCACCCAUGUGGGCUAGCAG | 154 | 21.7 | 
GGACACGAAGGAUAUACCCAAUGCCUGAGAAAACUCAUGGGACAUGAGGAUCACCCAUGUAGAAGGUCGUUAAA | 558 | 416 | 
UAGGAUUAAGGAGGAUAUCGCCAAUAAGCUUCGCGAGAAGGCCUAUAUACAUGAGGAUCACCCAUGUUUGGUUGUUAGUGUCUU | 7.9 | 10.6 | 
CAGUGAAGAGGAUAUACAUGAGGAUCACCCAUGUACCGUGGUCCAUAUCAUAAUUCGAGUAGAAGGCUUAACCA | 114 | 108 | 
UUGCUCUCUUCGGCCGCCACUACACGCGAGUUGACGACUGGCGGACAUGAGGAUCACCCAUGUCAUAGGACCGGGAAUCACGCUG |  |  | apparent Kd (designed as: ON switch for tryptophan, no ligand): 13.4 nM; apparent Kd (ligand present: tryptophan, designed as: ON switch for tryptophan): 13.8 nM
GCUUGCUCAGAGGAUAUAGUUUCAACCACUCUACUAGAAGGCUGUACAUGAGGAUCACCCAUGUCCUUAAUCUC | 22.6 | 23.7 | 
GUUGGACAUGAGGAUCACCCAUGUGAAUUGUUUUCCACGUACUAGGAUAUCGCGGGACAAACCAUCGAGAAGGAGUCGACCUAA | 14.4 | 12.2 | 
AGAAGCUAAUCCGGCUCAUACAUGAGGAUCACCCAUGUUUUCAGAAGGGAGUCCGUCGCACCGACUCAGGAUAUGAUUCAAGAA |  |  | apparent Kd [1]: 15.6 nM; apparent Kd [2]: 21.8 nM
AUAAGUAUAGGAUAUACAGGUAAGCGUUCUUACCGAUCCAGACAUGAGGAUCACCCAUGUAGAAGGAUACGUCU | 8.18 | 7.87 | 
AUGUCCUAAACGGCCGCCACUUACAUGAGGAUCACCCAUGUUUACCGAUAUGGUUGUUGCUUUCCAAGGACCGGGUUUAAUCUGC |  |  | apparent Kd (designed as: OFF switch for tryptophan, no ligand): 12.7 nM; apparent Kd (ligand present: tryptophan, designed as: OFF switch for tryptophan): 13.5 nM
AAGCUCUCAGGAUAUACAUGAGGAUCACCCAUGUGGUCGUAUUUAAAGUGGAGCAGCAGUAGAAGGGAGGCGAC | 24.5 | 20.4 | 
UCGAACGGGCAAGGAUAUCGAAGAUCCAAAAUUCGAGAAGGUGCAUGUGAUCGUCCGGUGUCACAUGAGGAUCACCCAUGUCAA | 354 | 179 | 
CGGGUGUAGACAGGAUAUGCAAAUAAAGGUGAAGCAGAAGGGUCACAUGAGGAUCACCCAUGUCACUAAAUUGGCGGUAUAAGA | 39 | 159 | 
UCGGUAUAUACAGGAUAUGGUCAAUACAUGAGGAUCACCCAUGUUAGAGCGGCAAAUAGGAUCUUCCAGAAGGGUACUUGCUUA | 14.8 | 11.5 | 
AAAGGCGUAGGAUAUACAUGAGGAUCACCCAUGUAUCACAAUAACGAGGAAUGAAAGUGUAGAAGGACGAUAAC | 7.48 | 6.8 | 
CAAUAUUUCCAGAAGGGCAAGCUAACACCAACUGCAGGAUAUGGUUUCAUACAACAUGAGGAUCACCCAUGUGGCACAGGUUCC |  |  | apparent Kd [1]: 18.6 nM; apparent Kd [2]: 17.2 nM

Sequence | apparent Kd [3] [nM] | apparent Kd [4] [nM] | other results
CCAAACACUGGAGGAUAUGCAAGAACAUGAGGAUCACCCAUGUAGUAACGAUAAAGAAAACAAGCGCAGAAGGCCACAUCUCUA |  |  | apparent Kd [1]: 14.2 nM; apparent Kd [2]: 6.49 nM
AAUGACAUGAGGAUCACCCAUGUCCAUCUAAGCUCGGGUCUGCAGGAUAUUCCCGUGGGAUUAGGGAAGAAGGGCAGUGAUUGU |  |  | apparent Kd [1]: 14 nM; apparent Kd [2]: 7.02 nM
UUGAAGAAUCACAUGAGGAUCACCCAUGUCAGGGUGAGUUUUGAGGAUAUACCGCCCAGGACUCGGUAGAAGGCAAGAAAUUAA | 553 | 562 | 
UGCGCGAGAGGAUAUUAUCGUAACUACAUGAGGAUCACCCAUGUUUCGCCCGUAGCUGGAUAAGAAGGCUCGAGUG | 14.6 | 20.7 | 
UCUUCCCGCUUAGGAUAUCUUGCUAAUUUGUGUAGAGAAGGAAGUGUAAACAUGAGGAUCACCCAUGUGGCCUCCAGAUAAAGC | 12.1 | 14.9 | 
UUAUAGAGAGGAUAUACAUGAGGAUCACCCAUGUUAUUACCAAGCUUGAUGGGUAUGCGUAGAAGGCUCAUGAA | 19.1 | 35 | 
UAAAUACAUGAGGAUCACCCAUGUUUGGAUACCAGAUAUGACAUUAUCCCUUGGCAGCCAUUCGUUCCAAAUGCUAUUGUGAAGG |  |  | apparent Kd (designed as: ON switch for theophylline, no ligand): 22.5 nM; apparent Kd (ligand present: theophylline, designed as: ON switch for theophylline): 31 nM
GACGAGUGCGAGUCACAUGAGGAUCACCCAUGUAACCAUGGGCAGGAUAUCUACCAGUUACUUUCAGAGAAGGGCCAACGAACU |  |  | apparent Kd [1]: 419 nM; apparent Kd [2]: 108 nM
AUGAGCUGAGGAUAUAUUAACCUGUACAUGAGGAUCACCCAUGUAGCGUGUAGAGUGAGAAUAGAAGGCAGACAUC | 17.2 | 12.8 | 
AAUGGGUGAGAUCGUUUCAACAUGAGGAUCACCCAUGUUGACAGAAGGAGGUCUAAAUAGCUACCCUAGGAUAUGUCCAUGCGA | 19.9 | 31.9 | 
UAUCUUGAUAGAGGAUAUGAUAUUAAAGAAUAAUCAGAAGGCUAGUCAGAUCUUCUACAUGAGGAUCACCCAUGUUCGCGAACC | 211 | 208 | 
UAGAAUACAGGAUAUACAGCGAGAAAUCAUAUAAUAUACACACAUGAGGAUCACCCAUGUAGAAGGGAAUAAGG | 24.9 | 24 | 
UGGUCGCAGUGAGGAUAUCCAGUCUAGGCACACGGAGAAGGCACGCGACAUGAGGAUCACCCAUGUAGACGAUAUGCUCCAGGU | 22.1 | 31.3 | 
GUUCGGCGAGGAUAUCUGCUACAGUACAUGAGGAUCACCCAUGUGGGUUAUGUCCGGUCCAGAGAAGGCGCUGCCA | 33.4 | 47.9 | 
AAAUUCGGGAUCUAGGAUAUGUGCGUUUACACAUGAGGAUCACCCAUGUCUCACAGCCGUUUACCACAGAAGGAGAAACGACCUUA |  |  | apparent Kd [1]: 31.1 nM; apparent Kd [2]: 23.9 nM
AUAGCAUGAGUAGGAUAUUUUGAGCGUUGUGCAAAAGAAGGACUGACCGUGAUUAUAAUAUACAUGAGGAUCACCCAUGUUACA | 9.42 | 8.03 | 
UGCAGGCGAACAGGAUAUCACACAUGAGGAUCACCCAUGUAAACUACUUAAGAAAGGGAGCCUCGUGAGAAGGGUUUCUUUGGG | 74.6 | 60.1 | 
AUACCAUCCCAAGGAUAUGUUACCUAGACAUGAGGAUCACCCAUGUGAGAUUAGAGCUGUCGCGUACAGAAGGUGGUGAUGACA | 25.3 | 28.1 | 
UUAGCACAUGAGGAUCACCCAUGUUAGGAUAUCCGUUAAUAUCAGGCAAGGUCUGAAAGGAGAAGGAACAUGAA | 35.4 | 67.9 | 
UUGGUCCACAGACAUGAGGAUCACCCAUGUAGUAGUUGAAUGAGAAGGGCACUGGCUUGUCAGGUGCAGGAUAUCAGUCUAUGU | 118 | 106 | 
AUCACUGUGAAAGAUACCAGCGCCCUACCUAUCUUCUGUUACAUGAGGAUCACCCAUGUUCGCCCUUGGCAGCUUGAGAUGGAUC |  |  | apparent Kd [5]: 49 nM; apparent Kd [6]: 70.6 nM
CGGCAUGGAACAGGAUAUGGGUAAUUCAUUUGACCAGAAGGGUUCUUCAGCAGCCGUUGCACAUGAGGAUCACCCAUGUCAUAU |  |  | apparent Kd [1]: 29.7 nM; apparent Kd [2]: 10 nM
CGAAACAUGAGGAUCACCCAUGUGUAGAUCCUGCAAGCAUAUAGAAGGUCGUCACUCCGUCACGCGAAGGAUAUAUUAAGUGCC | 210 | 168 | 
GUCGGCUCAGUGUAGGAUAUGUCAAAGGUCACAUGAGGAUCACCCAUGUCUCGACGCAAAUUAGGACAGAAGGACAGCCAAAGCAU |  |  | apparent Kd [1]: 7.57 nM; apparent Kd [2]: 4.97 nM
GGUUUACAUGAGGAUCACCCAUGUCCUGACAUGAGUUAGAAACAGGAUAUGGCGCAAGAAAAUGUCCAGAAGGGUUCAUAGCAA |  |  | apparent Kd [1]: 238 nM; apparent Kd [2]: 70.2 nM
CUGUUUGUUUGGGUCUGUCAAAAGAACGAUACCAGCCGCAUUAUGGGCCCUUGGCAGCGUAGGACAUGAGGAUCACCCAUGUACG |  |  | apparent Kd [5]: 18.7 nM; apparent Kd [6]: 35.2 nM
UAACCCGUGUAGAAGGCAAGCUCCGCGCUGGUCGUCAUCACAUGAGGAUCACCCAUGUGGAAGAUUGAGGAUAUACGCGCGAUG | 5.45 | 7.53 | 
